Assay results reported in ChEMBL document CHEMBL1671857, “Inducible resistance of fish bacterial pathogens to the antimicrobial peptide cecropin B” (2008).
Activity calls are given as the source filed them. The calls are words filed in the database; no cut-off is given here.

Tests used:
[1] = Antimicrobial activity against Vibrio anguillarum 775; format: functional
Procedure, shortened: (§1)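 Exponential-phase cultures (overnight broth diluted 1:1,000) in tryptic soy broth, with 1% NaCl added for vibrios, at 25°C. Cultures at 1 × 10^7 CFU/ml were mixed with an equal volume of medium containing cecropin B and shaken at 200 rpm. OD570 was read every 4 h over 16 h. Growth-curve area (Simpson's rule) was divided by the drug-free control to give a fractional area. MIC is the x-intercept of the trend line of fractional area versus concentration. Mean ± SD of three experiments, each in triplicate.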

CHSE-214 [2] = assay: Antimicrobial activity against compound-exposed Vibrio anguillarum 775 infected in CHSE-214 cells assessed as increase in adhesion to cells at 120 ug/ml after 90 mins relative to control; format: functional, cell-based
Procedure, shortened: (§2)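 CHSE-214 cells (CO2-independent medium, 10% FBS, 20°C, no antibiotics) at 80% confluence were incubated with mid-log V. anguillarum (unexposed or cecropin B-exposed) at an MOI of 100 for 0–90 min at ~22°C. Monolayers were washed twice in PBS and lysed with 1% Triton X-100, and lysates were plated. Adherent bacteria were counted per CHSE-214 cell.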

Pseudomonas fluorescens [3] = assay: Antimicrobial activity against Pseudomonas fluorescens; format: functional; procedure, shortened: as §1
Vibrio anguillarum 775 [4] = assay: Antimicrobial activity against Vibrio anguillarum 775 assessed as reduction in extracellular product secreted by cells at 120 ug/ml; format: functional
Procedure, shortened: (§3)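 Exponential-phase broth cultures, with or without prior cecropin B exposure, were adhered 10 min at room temperature to poly-L-lysine-coated chips. Chips were fixed in 2% glutaraldehyde in cacodylate buffer for 30 min, then in 1% osmium tetroxide overnight. Samples were dehydrated through an ethanol series, critical-point dried, gold sputter-coated and examined by scanning electron microscopy.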

[5] = Antimicrobial activity against Vibrio anguillarum 775 selected after 120 ug/ml of drug exposure; format: functional
Procedure, shortened: (§4)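 Bacteria were grown 16 h in broth with cecropin B at a concentration chosen empirically to allow growth to mid-log (OD600 ~0.4). Cultures were then diluted to 1 × 10^7 CFU/ml and the MIC was determined by the 16-h OD570 growth-curve area method. Mean ± SD of three experiments, each in triplicate.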

Yersinia ruckeri [6] = assay: Antimicrobial activity against Yersinia ruckeri assessed as appearance of ridges on outer surface of the bacterial cell at 90 ug/ml by SEM; format: functional; procedure, shortened: as §3
Vibrio vulnificus [7] = assay: Antimicrobial activity against Vibrio vulnificus assessed as appearance of rugose membrane shape at 70 ug/ml by SEM; format: functional, organism-based; procedure, shortened: as §3
Pseudomonas fluorescens [8] = assay: Antimicrobial activity against Pseudomonas fluorescens selected after 20 ug/ml of drug exposure; format: functional; procedure, shortened: as §4
Vibrio vulnificus [9] = assay: Antimicrobial activity against Vibrio vulnificus selected after 70 ug/ml of drug exposure; format: functional; procedure, shortened: as §4
CHSE-214 [10] = assay: Antimicrobial activity against compound-exposed Vibrio anguillarum 775 infected in CHSE-214 cells assessed as increase in adhesion to cells at 120 ug/ml after 30 mins relative to control; format: functional, cell-based; procedure, shortened: as §2
Vibrio vulnificus [11] = assay: Antimicrobial activity against Vibrio vulnificus assessed as reduced cell size at 70 ug/ml by SEM; format: functional, organism-based; procedure, shortened: as §3
Vibrio vulnificus [12] = assay: Antimicrobial activity against Vibrio vulnificus assessed as loss of flagella at 70 ug/ml by SEM; format: functional, organism-based; procedure, shortened: as §3
[13] = Antimicrobial activity against Vibrio anguillarum 775 selected after passage with 120 ug/ml of compound; format: functional
Vibrio vulnificus [14] = assay: Antimicrobial activity against Vibrio vulnificus; format: functional; procedure, shortened: as §1
CHSE-214 [15] = assay: Antimicrobial activity against compound-exposed Vibrio anguillarum 775 infected in CHSE-214 cells assessed as increase in adhesion to cells at 120 ug/ml after 60 mins relative to control; format: functional, cell-based; procedure, shortened: as §2
Vibrio anguillarum 775 [16] = assay: Antimicrobial activity against Vibrio anguillarum 775 assessed as increase in bacterial survival at 100 ug/ml by broth culture growth inhibition assay; format: functional
Procedure, shortened: (§5)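 Broth growth-inhibition assay in tryptic soy broth (1% NaCl for vibrios) at 25°C, 200 rpm. Cultures started at 1 × 10^7 CFU/ml and were mixed 1:1 with cecropin B-containing medium. OD570 was read every 4 h for 16 h. Fractional survival is the area under the growth curve (Simpson's rule) relative to the untreated control.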

Vibrio vulnificus [17] = assay: Antimicrobial activity against Vibrio vulnificus assessed as increase in bacterial survival at 100 ug/ml by broth culture growth inhibition assay; format: functional, organism-based; procedure, shortened: as §5
Vibrio anguillarum 775 [18] = assay: Antimicrobial activity against Vibrio anguillarum 775 infected in medaka fish assessed as mortality at 120 ug/ml by immersion challenge assay; format: functional
Procedure, shortened: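 Groups of 20 medaka, 7–8 months old, were immersed 90 min in PBS (pH 7.3, 1.0% NaCl) containing 1 × 10^5 CFU/ml V. anguillarum, either unexposed or pre-exposed to 120 μg/ml cecropin B. Cumulative mortality was recorded over 14 days. Three separate experiments, mean ± SD.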

Yersinia ruckeri [19] = assay: Antimicrobial activity against Yersinia ruckeri; format: functional; procedure, shortened: as §1
Yersinia ruckeri [20] = assay: Antimicrobial activity against Yersinia ruckeri assessed as increase in bacterial survival at 100 ug/ml by broth culture growth inhibition assay; format: functional; procedure, shortened: as §5

H-KWKVFKKIEKMGRNIRNGIVKAGPAIAVLGEAKAL-NH2 [CECROPIN B]
MIC [1]: 147 µg/mL | Activity (CHSE-214 [2]): inactive | MIC (Pseudomonas fluorescens [3]): 25 µg/mL | Activity (Vibrio anguillarum 775 [4]): inactive | MIC [5]: 209 µg/mL | Activity (Yersinia ruckeri [6]): inactive | Activity (Vibrio vulnificus [7]): inactive | MIC (Pseudomonas fluorescens [8]): 24 µg/mL | MIC (Vibrio vulnificus [9]): 136 µg/mL | Activity (CHSE-214 [10]): inactive | Activity (Vibrio vulnificus [11]): inactive | Activity (Vibrio vulnificus [12]): inactive | MIC [13]: 142 µg/mL | MIC (Vibrio vulnificus [14]): 85 µg/mL | Activity (CHSE-214 [15]): inactive | Activity (Vibrio anguillarum 775 [16]): inactive | Activity (Vibrio vulnificus [17]): inactive | Activity (Vibrio anguillarum 775 [18]): inactive | MIC (Yersinia ruckeri [19]): 100 µg/mL | Activity (Yersinia ruckeri [20]): inactive
